Screening data (PubChem BioAssay)
HEK293 NFkB inh – lowers PMA/ionomycin-induced NF-kB signal in HEK293 cells; HEK-293 NF-kB luciferase reporter, luminescence; inhibition, % at 3 µM; hit rate 0.21% among 62,000;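 active means inhibition above the mean of all tested compounds plus 3 SD, cut at about 40% in these data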
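Reagent: PMA plus ionomycin mix as NF-kB-activating stimulus. Assay system: NF-kB luciferase reporter HEK-293 cells. Technique: luminescence from luciferase substrate reagent. Incubation: 1 h compound pre-incubation, 16 h PMA/ionomycin at 37 °C. Benchmarks: DMSO only as uninhibited control, 10 µM reference inhibitor as full inhibition. Repeats: tested once.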
Her2 expr inh – lowers expression of human Her2 kinase; P04626; hit rate 0.69% among 65,000; HER2 level % of control, % at 10 µM; SKBR-3 HER2 protein level, AlphaScreen, 18-24 h; active compounds read low;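 active means HER2 level under 5% of the carrier-only control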;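 further: lower value means stronger loss of Her2 protein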
Target sequence (P04626 whole entry, looked up): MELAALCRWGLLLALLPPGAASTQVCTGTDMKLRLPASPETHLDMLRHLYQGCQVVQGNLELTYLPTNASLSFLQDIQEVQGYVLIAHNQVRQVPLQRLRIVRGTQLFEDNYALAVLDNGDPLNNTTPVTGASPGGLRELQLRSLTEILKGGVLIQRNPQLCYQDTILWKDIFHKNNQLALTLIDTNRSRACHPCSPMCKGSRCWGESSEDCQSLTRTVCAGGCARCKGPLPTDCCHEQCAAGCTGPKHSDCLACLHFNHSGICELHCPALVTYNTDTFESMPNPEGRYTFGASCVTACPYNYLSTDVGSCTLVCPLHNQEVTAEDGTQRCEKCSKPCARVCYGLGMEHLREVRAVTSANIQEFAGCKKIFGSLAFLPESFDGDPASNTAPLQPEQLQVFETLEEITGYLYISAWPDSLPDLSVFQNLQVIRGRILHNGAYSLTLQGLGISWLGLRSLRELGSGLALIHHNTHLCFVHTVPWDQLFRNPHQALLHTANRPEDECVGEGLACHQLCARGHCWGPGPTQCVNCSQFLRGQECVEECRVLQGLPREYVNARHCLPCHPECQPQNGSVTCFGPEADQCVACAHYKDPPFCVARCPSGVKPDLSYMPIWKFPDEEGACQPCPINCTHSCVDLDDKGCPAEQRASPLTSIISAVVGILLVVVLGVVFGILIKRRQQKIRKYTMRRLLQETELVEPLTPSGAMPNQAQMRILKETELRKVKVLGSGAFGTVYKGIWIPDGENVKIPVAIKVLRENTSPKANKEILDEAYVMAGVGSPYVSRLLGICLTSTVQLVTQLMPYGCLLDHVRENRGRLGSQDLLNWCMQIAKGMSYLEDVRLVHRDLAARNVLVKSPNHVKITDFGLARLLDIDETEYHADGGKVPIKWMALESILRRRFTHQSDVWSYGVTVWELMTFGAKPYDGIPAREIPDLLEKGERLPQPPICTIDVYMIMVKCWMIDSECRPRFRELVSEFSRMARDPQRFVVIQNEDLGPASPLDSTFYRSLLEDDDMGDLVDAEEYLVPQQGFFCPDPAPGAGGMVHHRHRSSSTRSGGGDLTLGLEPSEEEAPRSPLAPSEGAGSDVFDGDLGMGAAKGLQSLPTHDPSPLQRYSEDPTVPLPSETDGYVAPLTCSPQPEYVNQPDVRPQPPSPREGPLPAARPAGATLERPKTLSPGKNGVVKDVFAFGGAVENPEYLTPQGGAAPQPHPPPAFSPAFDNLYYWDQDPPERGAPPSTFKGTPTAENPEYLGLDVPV
M1 ag – activates the M1 muscarinic receptor | B-score at 10 µM | CHO-M1 cells, Fluo-4 calcium fluorescence, agonist mode; active compounds read high | hit rate 3% among 64,000;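 active means fluorescence rise, raw or as B-score row- and column-corrected plate score, outside the 99.7% band of its plate's samples, either direction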
BAP1 inh – blocks human BAP1 ubiquitin-AMC hydrolysis; recombinant BAP1, Ub-AMC hydrolysis fluorescence kinetic; active compounds read low; calls only at 20 µM; hit rate 0.48% among 72,000; AID 436;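 active means activity remaining at or below 50% of control, provided the compound also passes the data quality filters; inactive means the rest, including low values that fail the filters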
M1 antag – antagonists of rat M1 muscarinic receptor; P08482; CHO-M1 cells, Fluo-4 calcium, ACh EC80 antagonist mode; active compounds read low; B-score at 10 µM; hit rate 3.4% among 64,000; AID 628;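 active means calcium fluorescence response, raw or row-and-column corrected B-score, differing from the plate sample mean either way at a set confidence level, mostly lower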
JNK3 blocker – JNK3 (human) kinase inhibition | P53779 | purified JNK3 kinase activity, HTS | inhibition, % at 8 µM | hit rate 0.61% among 60,000; in the data active means inhibition above about 17%
Each line names hits and unclear results; the compound was inactive in the other large screens. Rows were chosen to be rich in hits. Some 6.6% of all compounds tested hit in one or more screens of this group.

N#CCN1CCn2c3c(c4cc(C5CCCCC5)ccc42)CCCC31 (configuration not stated)	none (no result: HEK293 NFkB inh, Her2 expr inh, M1 ag, M1 antag, JNK3 blocker)
NC(=O)CSc1nnc(-c2ccc(S(=O)(=O)N3CCOCC3)cc2)n1Cc1ccccc1	M1 antag 2.34
O=C(NC1CCCC1)c1cccnc1N1CCCCCC1	JNK3 blocker 33.7
CC1=C(C(=O)OCC(C)C)C(c2cccc([N+](=O)[O-])c2)NC(=O)N1 (configuration not stated)	none (no result: HEK293 NFkB inh, Her2 expr inh, M1 ag, M1 antag, JNK3 blocker)
CC(=O)NC(Cc1c[nH]c2ccccc12)C(=O)OCC(=O)Nc1ccc2c(c1)OCO2 (configuration not stated)	Her2 expr inh -33
COc1cccc(C2C(C(=O)OCCOc3ccccc3)=C(C)NC3=C2C(=O)CC(C)(C)C3)c1OC (configuration not stated)	none (no result: HEK293 NFkB inh, Her2 expr inh, M1 ag, M1 antag, JNK3 blocker)
Cc1ccc(-n2nc3c(c2NC(=O)c2ccccc2F)CSC3)cc1	none (no result: HEK293 NFkB inh, Her2 expr inh, M1 ag, M1 antag, JNK3 blocker)
O=C(CCN1C(=O)c2cccnc2C1=O)NC1CCCCCC1	Her2 expr inh -17.1
CC1(C)Cc2nc(N)c(C(=O)NCCO)cc2CO1	M1 antag 6.6 (not shown: HEK293 NFkB inh, BAP1 inh)
CC(NC(=O)CSc1ncccn1)c1ccccc1 (configuration not stated)	none
C=CCn1c2ccccc2n2cc(-c3ccc([N+](=O)[O-])cc3)nc12	none (no result: HEK293 NFkB inh, Her2 expr inh, M1 ag, M1 antag, JNK3 blocker)
NC(=O)c1cc(Br)cc2c3c([nH]c12)CCCC3	JNK3 blocker 55
CCOC(=O)c1sc(NC(=O)c2ccc(C)cc2)c(C(=O)OCC)c1C	none (no result: HEK293 NFkB inh, Her2 expr inh, M1 ag, M1 antag, JNK3 blocker)
COc1cccc(NC(=O)CCCn2c(=O)[nH]c3ccccc3c2=O)c1	JNK3 blocker 19
O=C(c1ccccc1)N1CCCC(C(=O)N2CCCCCC2)C1 (configuration not stated)	none
O=C(NC1c2ccccc2-c2ccccc21)N1CCCCC1	HEK293 NFkB inh 43
CCSC1=C(C#N)C(c2cccc(O)c2)CC(=O)N1 (configuration not stated)	none
COc1ccc(OC)c(C2=Nn3c(nnc3-c3cc(OC)c(OC)c(OC)c3)SC2)c1	M1 ag 3.3
COc1ccc(N2C(=O)CC(Sc3nnc(-c4ccccc4)o3)C2=O)cc1 (configuration not stated)	Her2 expr inh -18.1
O=C1c2cccc([N+](=O)[O-])c2C(=O)N1c1cc([N+](=O)[O-])ccc1Cl	none (no result: HEK293 NFkB inh, Her2 expr inh, M1 ag, M1 antag, JNK3 blocker)
C=CCOc1ccc2c(C)c(Cc3ccccc3)c(=O)oc2c1C	none (no result: HEK293 NFkB inh, Her2 expr inh, M1 ag, M1 antag, JNK3 blocker)
CC(NC(=O)c1cc2c(=O)n(C)c3ccccc3c2n1C)c1ccc2c(c1)OCCO2 (configuration not stated)	M1 ag 4.4
CCOc1ccc(OCc2cccc(C(=O)N3CCOCC3)c2)cc1	HEK293 NFkB inh 50.5
CC1CC(C)CN(c2ncnc3c2cnn3-c2ccc(Cl)cc2)C1 (configuration not stated)	none
Cc1cc(C)n(S(=O)(=O)c2cc(C(=O)O)c(Cl)cc2Cl)n1	M1 antag 2.3
Cc1nn(Cc2ccccc2Cl)c(C)c1C(=O)Nc1nnc(C2CC2)s1	HEK293 NFkB inh 52.4
c1ccc2[nH]c(CSc3ncnc4c3oc3ccccc34)nc2c1	JNK3 blocker 19
CCCC(c1nnnn1Cc1ccco1)N1CCN(C(=O)c2ccco2)CC1 (configuration not stated)	M1 antag 0.15
Cc1nn(Cc2c(Cl)cccc2Cl)c(C)c1NC(=O)c1cc(C(C)C)on1	HEK293 NFkB inh 44.4
O=C1C(c2ccncc2)=C(O)c2ccccc21	JNK3 blocker 56
CCOCCCn1c(C)nc2c(c1=O)c1nc3ccccc3nc1n2CCC1=CCCCC1	Her2 expr inh -22
COc1ccc(N2CCN(Cc3cc(=O)oc4c3ccc3ccccc34)CC2)cc1	BAP1 inh active
COc1ccc(C(c2nnnn2Cc2ccc(F)cc2)N2CCN(c3ccccc3)CC2)cc1 (configuration not stated)	none
CCOC(=O)c1[nH]c(C)c(C(=O)OCC)c1C	none
Cc1nc(NC2=NCN(CCc3ccccc3)CN2)nc2c(C)cccc12	none
CCCCCCCCCCCCCCCCOCC(COCC(F)(F)F)OP(=O)(O)OCO (configuration not stated)	BAP1 inh active (no result: HEK293 NFkB inh, Her2 expr inh, M1 ag, M1 antag, JNK3 blocker)
Cc1cc(C)n(-c2c(F)c(F)c(CN3CCOCC3)c(F)c2F)n1	Her2 expr inh -21
Nc1c(S(=O)(=O)O)cc(Nc2ccc(Nc3nc(Cl)nc(Nc4ccc(S(=O)(=O)O)cc4)n3)c(S(=O)(=O)O)c2)c2c1C(=O)c1ccccc1C2=O	BAP1 inh active (no result: HEK293 NFkB inh, Her2 expr inh, M1 ag, M1 antag, JNK3 blocker)
CNC(=O)c1cc2c(=O)n3cc(C)ccc3nc2n(C(C)C)c1=N	M1 ag 17 (not shown: BAP1 inh)
Cn1c(C(=O)N2CCN(Cc3ccc4c(c3)OCO4)CC2)cc2c(=O)n(C)c3ccccc3c21	JNK3 blocker 24
CC(=O)c1c(C)[nH]c(C(=O)OCn2nnc3ccccc3c2=O)c1C	JNK3 blocker 18
CCn1c2ccccc2c2cc(C3C(C#N)=C(N)Oc4n[nH]c(COC)c43)ccc21 (configuration not stated)	Her2 expr inh -24
CC(C)n1c(N2CCN(CC(=O)NCc3cccs3)CC2)nc2ccccc21	none
Cc1cc(C(=O)OCC(=O)NC2CCS(=O)(=O)C2)c(C)n1-c1ccccc1 (configuration not stated)	none
Cc1cc(C2C(C#N)=C(N)SC(N)=C2C#N)c(C)s1	M1 ag 3.3
Cc1nc(NC2=NCN(Cc3ccccc3)CN2)nc2ccccc12	M1 ag 4.5
COc1cc2[nH]c(=O)n(CCC(=O)N3CCN(c4cc(Cl)ccc4C)CC3)c(=O)c2cc1OC	Her2 expr inh -22.8 (no result: M1 ag, BAP1 inh, M1 antag, JNK3 blocker)
CCCS(=O)(=O)N1CCC(C(=O)N2CCC(Cc3ccccc3)CC2)CC1	Her2 expr inh -27
COc1cc(-c2nnc(-c3ccc(S(=O)(=O)c4ccccc4)cc3)o2)cc(OC)c1OC	none
COc1cccc(-c2cc(C(=O)N3CCN(c4ncccn4)CC3)c3ccccc3n2)c1	none
Cc1ccnc(N2CCN(c3cc(C)c(C#N)c4nc5ccccc5n34)CC2)c1	M1 antag -2.5 (no result: HEK293 NFkB inh)
O=C1CSC(c2cccc([N+](=O)[O-])c2)N1c1ccc(Oc2ccccc2)cc1 (configuration not stated)	none (no result: HEK293 NFkB inh, Her2 expr inh, M1 ag, M1 antag, JNK3 blocker)
CCOC(=O)c1c(C)n(C)c2c1cc(OC(=O)COc1ccccc1)c1ccccc12	none (no result: HEK293 NFkB inh, Her2 expr inh, M1 ag, M1 antag, JNK3 blocker)
COCCOC(=O)C1=C(C)NC2=C(C(=O)CC(c3ccccc3)C2)C1c1ccc(F)cc1 (configuration not stated)	none (no result: HEK293 NFkB inh, Her2 expr inh, M1 ag, M1 antag, JNK3 blocker)
COc1cc(C2NC(=O)NC(C)=C2C(=O)OC2CCCC(C)C2)ccc1O (configuration not stated)	JNK3 blocker 36.5
CN(c1ccc(C(=O)NCCc2ccccc2)cc1)S(=O)(=O)c1ccccc1	none (no result: HEK293 NFkB inh, Her2 expr inh, M1 ag, M1 antag, JNK3 blocker)
Cc1cccn2c(=O)c3cc(C#N)c(=NC(=O)c4ccncc4)n(Cc4ccco4)c3nc12	M1 ag 6.56
COC(=O)CSc1nnc2n(-c3ccccc3)c(=O)c3c4c(sc3n12)COC(C)(C)C4	none (no result: HEK293 NFkB inh, Her2 expr inh, M1 ag, M1 antag, JNK3 blocker)
O=C1CC(Sc2nnc(-c3ccccc3O)o2)C(=O)N1c1ccccc1 (configuration not stated)	Her2 expr inh -12.7
COc1cc(NC(=O)Cc2nn(C)c(=O)c3ccccc23)cc(OC)c1	none (no result: JNK3 blocker)
